Hck-Nef inh: blocks Nef-activated human Hck kinase | Recombinant Hck-YEEI plus Nef, Z-Lyte FRET kinase assay | inhibition, % at 20 µM | 0.68% of 220,000 active;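 active = Hck-Nef kinase inhibition above about 50%, limit read from the data; inactive = inhibition below that limit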;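 also: 0% = DMSO with Hck plus Nef and 100% = Hck alone without Nef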
Target sequence (P08631 whole entry, looked up): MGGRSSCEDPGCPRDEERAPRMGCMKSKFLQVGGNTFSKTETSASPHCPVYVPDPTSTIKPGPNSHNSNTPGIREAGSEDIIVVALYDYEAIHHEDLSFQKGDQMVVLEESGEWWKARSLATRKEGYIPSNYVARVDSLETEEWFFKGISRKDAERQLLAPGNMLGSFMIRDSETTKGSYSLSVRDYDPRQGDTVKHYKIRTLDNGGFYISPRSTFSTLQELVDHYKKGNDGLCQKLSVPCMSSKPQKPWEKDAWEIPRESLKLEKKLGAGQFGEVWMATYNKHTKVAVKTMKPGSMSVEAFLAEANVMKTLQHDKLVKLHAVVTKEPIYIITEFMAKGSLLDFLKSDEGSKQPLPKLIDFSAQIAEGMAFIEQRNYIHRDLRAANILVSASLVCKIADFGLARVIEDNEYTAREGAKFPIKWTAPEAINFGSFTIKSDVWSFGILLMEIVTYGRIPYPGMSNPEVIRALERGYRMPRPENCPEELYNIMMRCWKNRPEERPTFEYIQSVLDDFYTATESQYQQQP
Runt-CBFb FRET: inhibitors of human RUNX1 Runt domain binding to CBFb; Q01196+Q13951; Cerulean-Runt/Venus-CBFb FRET ratio 530/480, 1 h; inhibition, % at 20 µM; 0.46% of 220,000 active; AID 1496;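 active = inhibition over about 50% at 20 µM in the single-dose screen, limit read from the data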;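 also: 0% = DMSO wells and 100% = excess unlabeled CBFb competitor control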
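Measured by: fluorescence energy transfer, 422 nm excitation, 530/480 nm emission; test system: Cerulean-tagged RUNX1 Runt domain (FRET donor) fusion protein; buffer or medium: Tris pH 7.5 buffer with BSA; compound: one dose, 20 µM compound, 1% DMSO; times: two 1 h room-temperature incubations shielded from light; benchmarks: unlabeled CBFb 5 µM, positive control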
Runt-SMMHC FRET: inhibitors of human RUNX1 Runt domain binding to CBFb-SMMHC; Cerulean-Runt/Venus-CBFb-SMMHC FRET ratio 530/480, 1 h; inhibition, % at 20 µM; 0.74% of 220,000 active; AID 1434;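 active = mean inhibition across duplicate retests at 20 µM reaching about 50%, limit read from the data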;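 also: 0% = DMSO wells and 100% = wells with excess untagged CBFb-SMMHC; inhibitors lower the FRET ratio by blocking Runt binding to CBFb-SMMHC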
RanGTP-Impb inh: disruptors of Ran-importin-beta complex formation – biochemical, FRET, CFP-Ran, YFP-importin-beta, homogeneous, primary screen; 1.1% of 300,000 active; cell-free CFP-Ran/YFP-importin-beta FRET ratio; inhibition, % (no concentration beside the values); AID 2216;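 active = more than half of the replicate wells show a fall in the fluorescence ratio signal beyond about 16%, limit read from the data, passing the limit was not always enough; inconclusive = exactly half of the replicate wells pass the set limit; inactive = fewer than half of replicates pass the limit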;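 also: 0% = DMSO wells and 100% = Ran loaded with GDP instead of GTP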
RUNX1 CBFb TR: Runt-CBFb binding inhibition; shares compounds with Runt-CBFb FRET; TR-FRET RUNX1 Runt domain-CBFb binding; inhibition, % at 20 µM; 20% of 480 active; in the data active = inhibition above about 40%
* = called active by the depositor. Compounds with a hit are over-represented: about 1.8% of the library has one in this group of screens.

How did CCCCC(=O)NNC(=S)NC(=O)c1cccc([N+](=O)[O-])c1 do in these assays?
Hck-Nef inh: 1; Runt-CBFb FRET: 30; Runt-SMMHC FRET: 10; RanGTP-Impb inh: -1

How did O=C(O)c1ccc(NS(=O)(=O)c2cccc(C(=O)Nc3cccc(C(=O)O)c3)c2)cc1 do in these assays?
RanGTP-Impb inh: 1

How did O=C1OC(c2ccccc2)=N/C1=C\C=C\c1ccccc1[N+](=O)[O-] do in these assays?
Hck-Nef inh: 4; Runt-CBFb FRET: 74*; Runt-SMMHC FRET: 67; RanGTP-Impb inh: 2; RUNX1 CBFb TR: 32

What do the screens show for `CNC(=O)/C(C#N)=C/c1c(N2CC(C)OC(C)C2)nc2ccccn2c1=O` (configuration not stated)?
Hck-Nef inh: 17; Runt-CBFb FRET: 94*; Runt-SMMHC FRET: 121*; RanGTP-Impb inh: inconclusive; RUNX1 CBFb TR: 11

How did Cc1cccc(SC2CCN(C(=O)C3CCC(=O)N(C4CC4)C3)CC2)c1 (configuration not stated) do in these assays?
RanGTP-Impb inh: 3

How did CN1CCN(C(=S)C(=O)Nc2ccc(Br)cc2)CC1 do in these assays?
Hck-Nef inh: -45; Runt-CBFb FRET: 55*; Runt-SMMHC FRET: 28; RanGTP-Impb inh: -5; RUNX1 CBFb TR: 14

Results for Cc1cccn2c(=O)c3cc(C#N)c(=N)n(Cc4ccncc4)c3nc12 ?
Hck-Nef inh: -1; Runt-CBFb FRET: 70*; Runt-SMMHC FRET: 130*; RanGTP-Impb inh: 74*; RUNX1 CBFb TR: -4

How did Fc1ccc(C2CC(c3ccco3)=Nc3ccccc3S2)cc1 (configuration not stated) do in these assays?
Hck-Nef inh: -28; Runt-CBFb FRET: 51*; Runt-SMMHC FRET: 34; RanGTP-Impb inh: 3; RUNX1 CBFb TR: -5

What do the screens show for `CC1=CC2=NC(=O)/C(=C\c3cccn3CCOc3ccccc3C)C(=N)N2O1`?
Hck-Nef inh: 19; Runt-CBFb FRET: -5; Runt-SMMHC FRET: -9; RanGTP-Impb inh: -1

Results for CCOC(=O)N1CCc2c(sc(N)c2C#N)C1 ?
Hck-Nef inh: -2; Runt-CBFb FRET: 14; Runt-SMMHC FRET: 1; RanGTP-Impb inh: -3

What do the screens show for `CCCC(C)c1nnc(NC(=O)c2cc(C(=O)OC)cc([N+](=O)[O-])c2)s1` (configuration not stated)?
Hck-Nef inh: -1; Runt-CBFb FRET: 53*; Runt-SMMHC FRET: 45; RanGTP-Impb inh: 1; RUNX1 CBFb TR: 9

How did Cc1sc2nc(CN3CCN(c4ccc(O)cc4)CC3)[nH]c(=O)c2c1C do in these assays?
Hck-Nef inh: -7; Runt-CBFb FRET: 54*; Runt-SMMHC FRET: -4; RanGTP-Impb inh: inconclusive; RUNX1 CBFb TR: 63*

What do the screens show for `O=C(O)c1ccccc1C(=O)Nc1n[nH]c(=S)s1`?
Hck-Nef inh: 1; Runt-CBFb FRET: 54*; Runt-SMMHC FRET: 43; RanGTP-Impb inh: -1; RUNX1 CBFb TR: 20

What do the screens show for `Oc1ccc(-c2csc(Nc3ncccn3)n2)cc1O`?
Hck-Nef inh: 37; Runt-CBFb FRET: 50*; Runt-SMMHC FRET: 35; RanGTP-Impb inh: -2; RUNX1 CBFb TR: 42*

What do the screens show for `CN1CCc2c(sc3c2c(=O)n(-c2cccc(Cl)c2)c2nncn32)C1`?
Hck-Nef inh: -3; RanGTP-Impb inh: 10

How did CC1CCCN(c2sc(S(C)(=O)=O)nc2S(=O)(=O)c2ccc(Cl)cc2)C1 (configuration not stated) do in these assays?
RanGTP-Impb inh: 5

Results for O=C1CC(c2ccco2)CC(O)=C1C=NCCO (configuration not stated) ?
Hck-Nef inh: 0; Runt-CBFb FRET: 81*; Runt-SMMHC FRET: -5; RanGTP-Impb inh: 1; RUNX1 CBFb TR: 21

What do the screens show for `Cc1cc(C)nc(NC(=NCCc2c[nH]c3ccccc23)NC(=O)C(C)(C)C)n1`?
Hck-Nef inh: 15; Runt-CBFb FRET: 3; Runt-SMMHC FRET: -12; RanGTP-Impb inh: 1

What do the screens show for `Cc1c(Nc2c3ccccc3nc3ccccc23)c(=O)n(-c2ccccc2)n1C`?
Hck-Nef inh: 4; Runt-CBFb FRET: 114*; Runt-SMMHC FRET: 29; RanGTP-Impb inh: 56*; RUNX1 CBFb TR: -4

How did Cc1ccc(C)c(/C=N/Nc2nc3ccccc3c(=O)n2O)c1 do in these assays?
Hck-Nef inh: -8; Runt-CBFb FRET: 51*; Runt-SMMHC FRET: 19; RanGTP-Impb inh: 0; RUNX1 CBFb TR: -1

What do the screens show for `COC(=O)NC1(C(=O)O)CCCC1`?
Hck-Nef inh: 4; Runt-CBFb FRET: 0; Runt-SMMHC FRET: 0; RanGTP-Impb inh: 5

Assay outcomes from PubChem.
